Experimental data from ChEMBL document CHEMBL1135842, “Synthesis and biological activity of polygalloyl-dendrimers as stable tannic acid mimics” (Bioorg Med Chem Lett, 2002).

Columns and labels:
[1] = The degree of collagen cross-linking by hydrothermal shrinkage temperature was determined; format: functional
Method in brief: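 Purified skin collagen matrices incubated 48 h at room temperature with samples at 4 mM in 85% glycerol; hydrothermal shrinkage onset temperature (Ts) recorded, with untreated matrix as reference. Means of five experiments with SEM; significance versus tannic acid at p<0.05.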

[2] = Effective dose required for antioxidant activity was measured as dose giving 50% decolorization of 2,2-diphenyl-1-picryl-hydrazyl (DPPH); format: functional
Method in brief: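 DPPH radical scavenging: compounds serially diluted ([…]), incubated with […] in 75% ethanol for 15 min at room temperature; absorbance read at 550 nm. ED50 (dose giving 50% decolorization) obtained by linear regression of absorbance curves; means of five experiments, SEM reported.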

Row | Compound | Ts [1] | ED50 [2]
1 | O=C(O)c1cc(OCCNC(=O)c2cc(OCCNC(=O)c3cc(OCCNC(=O)c4cc(O)c(O)c(O)c4)cc(OCCNC(=O)c4cc(O)c(O)c(O)c4)c3)cc(OCCNC(=O)c3cc(OCCNC(=O)c4cc(O)c(O)c(O)c4)cc(OCCNC(=O)c4cc(O)c(O)c(O)c4)c3)c2)cc(OCCNC(=O)c2cc(OCCNC(=O)c3cc(OCCNC(=O)c4cc(O)c(O)c(O)c4)cc(OCCNC(=O)c4cc(O)c(O)c(O)c4)c3)cc(OCCNC(=O)c3cc(OCCNC(=O)c4cc(O)c(O)c(O)c4)cc(OCCNC(=O)c4cc(O)c(O)c(O)c4)c3)c2)c1 | 57 °C | 4.7 µM
2 | O=C(O)c1cc(OCCNC(=O)c2cc(OCCNC(=O)c3cc(O)c(O)c(O)c3)cc(OCCNC(=O)c3cc(O)c(O)c(O)c3)c2)cc(OCCNC(=O)c2cc(OCCNC(=O)c3cc(O)c(O)c(O)c3)cc(OCCNC(=O)c3cc(O)c(O)c(O)c3)c2)c1 | 57.9 °C | 7.4 µM
3 | O=C(OC[C@H]1O[C@@H](OC(=O)c2cc(O)c(O)c(OC(=O)c3cc(O)c(O)c(O)c3)c2)[C@H](OC(=O)c2cc(O)c(O)c(OC(=O)c3cc(O)c(O)c(O)c3)c2)[C@@H](OC(=O)c2cc(O)c(O)c(OC(=O)c3cc(O)c(O)c(O)c3)c2)[C@@H]1OC(=O)c1cc(O)c(O)c(OC(=O)c2cc(O)c(O)c(O)c2)c1)c1cc(O)c(O)c(OC(=O)c2cc(O)c(O)c(O)c2)c1 | 59.5 °C | 2.9 µM
4 | O=C(O)c1cc(O)c(O)c(O)c1 | 57.5 °C | 14.3 µM
5 | O=C(O)c1cc(OCCNC(=O)c2cc(O)c(O)c(O)c2)cc(OCCNC(=O)c2cc(O)c(O)c(O)c2)c1 | 58.4 °C | 13.7 µM
